ChEMBL document CHEMBL3632558, “Synthesis, antimycobacterial and antibacterial activity of l-[(1R,2S)-2-fluorocyclopropyl]naphthyridone derivatives containing an oxime-functionalized pyrrolidine moiety” (2015)
≈ marks a conversion by molar mass, not a printed value.

Tests used:
Assay type in all cases: functional
Staphylococcus aureus [1] = test: Antibacterial activity against methicillin-sensitive Staphylococcus aureus 14-1 after 18 to 24 hrs
Summary of the method: (§1)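 MIC by standard NCCLS reference procedure (M100-S11); lowest concentration of compound inhibiting visible bacterial growth after incubation at 35 °C for 18–24 h, read as complete inhibition of growth. Ciprofloxacin, levofloxacin and moxifloxacin run alongside as reference agents.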

Enterococcus faecium [2] = test: Antibacterial activity against Enterococcus faecium 14-1 after 18 to 24 hrs; summary of the method: as §1
[3] = tested on: Mycobacterium tuberculosis; test: Antimycobacterial activity against Mycobacterium tuberculosis H37Rv ATCC 27294 by alamar blue assay
Summary of the method: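 Microplate Alamar Blue Assay; MIC is the lowest concentration giving ≥90% reduction in fluorescence relative to the mean of replicate bacterium-only controls. MDR strain 6133 is resistant to isoniazid and rifampicin.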

Pseudomonas aeruginosa [4] = test: Antibacterial activity against Pseudomonas aeruginosa 14-19 after 18 to 24 hrs; summary of the method: as §1
Enterococcus faecium [5] = test: Antibacterial activity against Enterococcus faecium 14-6 after 18 to 24 hrs; summary of the method: as §1
Pseudomonas aeruginosa [6] = test: Antibacterial activity against Pseudomonas aeruginosa 14-9 after 18 to 24 hrs; summary of the method: as §1
Klebsiella pneumoniae [7] = test: Antibacterial activity against Klebsiella pneumoniae 14-4 after 18 to 24 hrs; summary of the method: as §1
Klebsiella pneumoniae [8] = test: Antibacterial activity against Klebsiella pneumoniae 14-3 after 18 to 24 hrs; summary of the method: as §1
Staphylococcus aureus [9] = test: Antibacterial activity against methicillin-sensitive Staphylococcus aureus 14-3 after 18 to 24 hrs; summary of the method: as §1
Enterococcus faecalis [10] = test: Antibacterial activity against Enterococcus faecalis 14-1 after 18 to 24 hrs; summary of the method: as §1
Enterococcus faecalis [11] = test: Antibacterial activity against Enterococcus faecalis 14-2 after 18 to 24 hrs; summary of the method: as §1
[12] = tested on: Staphylococcus epidermidis; test: Antibacterial activity against methicillin-resistant Staphylococcus epidermidis 14-37 after 18 to 24 hrs
[13] = tested on: Staphylococcus epidermidis; test: Antibacterial activity against methicillin-resistant Staphylococcus epidermidis 14-21 after 18 to 24 hrs
Pseudomonas aeruginosa [14] = test: Antibacterial activity against Pseudomonas aeruginosa 14-16 after 18 to 24 hrs; summary of the method: as §1
Staphylococcus aureus [15] = test: Antibacterial activity against methicillin-sensitive Staphylococcus aureus 14-4 after 18 to 24 hrs; summary of the method: as §1
Staphylococcus aureus [16] = test: Antibacterial activity against methicillin-resistant Staphylococcus aureus 14-5 after 18 to 24 hrs
[17] = tested on: Staphylococcus epidermidis; test: Antibacterial activity against methicillin-sensitive Staphylococcus epidermidis 14-2 after 18 to 24 hrs; summary of the method: as §1
Klebsiella pneumoniae [18] = test: Antibacterial activity against ESBL-positive Klebsiella pneumoniae 14-17 after 18 to 24 hrs; summary of the method: as §1
Escherichia coli [19] = test: Antibacterial activity against ESBL-positive Escherichia coli 14-2 after 18 to 24 hrs; summary of the method: as §1
Streptococcus pneumoniae = test: Antibacterial activity against Streptococcus pneumoniae ATCC 19615 after 18 to 24 hrs; summary of the method: as §1
[20] = tested on: Staphylococcus epidermidis; test: Antibacterial activity against methicillin-resistant Staphylococcus epidermidis 14-39 after 18 to 24 hrs
Klebsiella pneumoniae [21] = test: Antibacterial activity against ESBL-positive Klebsiella pneumoniae 14-18 after 18 to 24 hrs; summary of the method: as §1
Pseudomonas aeruginosa [22] = test: Antibacterial activity against Pseudomonas aeruginosa 14-15 after 18 to 24 hrs; summary of the method: as §1
Staphylococcus aureus [23] = test: Antibacterial activity against methicillin-resistant Staphylococcus aureus 14-4 after 18 to 24 hrs
Staphylococcus aureus [24] = test: Antibacterial activity against methicillin-sensitive Staphylococcus aureus 14-2 after 18 to 24 hrs; summary of the method: as §1
Escherichia coli [25] = test: Antibacterial activity against Escherichia coli 14-1 after 18 to 24 hrs; summary of the method: as §1
Enterococcus faecium [26] = test: Antibacterial activity against Enterococcus faecium 14-2 after 18 to 24 hrs; summary of the method: as §1
Staphylococcus aureus [27] = test: Antibacterial activity against Staphylococcus aureus CMCC 26003 after 18 to 24 hrs; summary of the method: as §1
Escherichia coli [28] = test: Antibacterial activity against ESBL-positive Escherichia coli 14-1 after 18 to 24 hrs; summary of the method: as §1
Escherichia coli [29] = test: Antibacterial activity against Escherichia coli ATCC 25922 after 18 to 24 hrs; summary of the method: as §1
Klebsiella pneumoniae [30] = test: Antibacterial activity against Klebsiella pneumoniae 14-1 after 18 to 24 hrs; summary of the method: as §1
Pseudomonas aeruginosa [31] = test: Antibacterial activity against Pseudomonas aeruginosa ATCC 27853 after 18 to 24 hrs; summary of the method: as §1
[32] = tested on: Staphylococcus epidermidis; test: Antibacterial activity against methicillin-resistant Staphylococcus epidermidis 14-22 after 18 to 24 hrs
Escherichia coli [33] = test: Antibacterial activity against Escherichia coli 14-2 after 18 to 24 hrs; summary of the method: as §1
Klebsiella pneumoniae [34] = test: Antibacterial activity against ESBL-positive Klebsiella pneumoniae 14-19 after 18 to 24 hrs; summary of the method: as §1
Pseudomonas aeruginosa [35] = test: Antibacterial activity against Pseudomonas aeruginosa 14-14 after 18 to 24 hrs; summary of the method: as §1
Klebsiella pneumoniae [36] = test: Antibacterial activity against Klebsiella pneumoniae 14-2 after 18 to 24 hrs; summary of the method: as §1
Enterococcus faecium [37] = test: Antibacterial activity against Enterococcus faecium 14-5 after 18 to 24 hrs; summary of the method: as §1

Which MIC (Staphylococcus aureus [1]) does the source give for `NCC1CN(c2nc3c(cc2F)c(=O)c(C(=O)O)cn3[C@@H]2C[C@@H]2F)C/C1=N\OCc1ccc([N+](=O)[O-])cc1` (stereo partly specified) here?
Its MIC is 4 µg/mL (≈ 7.57 µM).

What about the MIC (Enterococcus faecium [2]) of the same compound?
Its MIC is 4 µg/mL (≈ 7.57 µM).

And the MIC90 [3]?
Its MIC90 is 0.467 µg/mL (≈ 0.884 µM).

And the MIC (Pseudomonas aeruginosa [4])?
Its MIC is 16 µg/mL (≈ 30.3 µM).

What about the MIC (Enterococcus faecium [5]) of the same compound?
The MIC was 4 µg/mL (≈ 7.57 µM).

And the MIC (Pseudomonas aeruginosa [6])?
Its MIC is 4 µg/mL (≈ 7.57 µM).

And the MIC (Klebsiella pneumoniae [7])?
The MIC was 128 µg/mL (≈ 242 µM).

What about the MIC (Klebsiella pneumoniae [8]) of the same compound?
Its MIC is 128 µg/mL (≈ 242 µM).

And the MIC (Staphylococcus aureus [9])?
The MIC was 0.03 µg/mL (≈ 0.0568 µM).

What about the MIC (Enterococcus faecalis [10]) of the same compound?
The MIC was 64 µg/mL (≈ 121 µM).

What about the MIC (Enterococcus faecalis [11]) of the same compound?
The MIC was 0.25 µg/mL (≈ 0.473 µM).

What about the MIC [12] of the same compound?
The MIC was 4 µg/mL (≈ 7.57 µM).

What about the MIC [13] of the same compound?
Its MIC is 16 µg/mL (≈ 30.3 µM).

And the MIC (Pseudomonas aeruginosa [14])?
Its MIC is 16 µg/mL (≈ 30.3 µM).

And the MIC (Staphylococcus aureus [15])?
Its MIC is 0.125 µg/mL (≈ 0.237 µM).

What about the MIC (Staphylococcus aureus [16]) of the same compound?
Its MIC is 4 µg/mL (≈ 7.57 µM).

What about the MIC [17] of the same compound?
The MIC was 128 µg/mL (≈ 242 µM).

And the MIC (Klebsiella pneumoniae [18])?
Its MIC is 8 µg/mL (≈ 15.1 µM).

What about the MIC (Escherichia coli [19]) of the same compound?
The MIC was over 128 µg/mL.

What about the MIC (Streptococcus pneumoniae) of the same compound?
Its MIC is 0.015 µg/mL (≈ 0.0284 µM).

And the MIC [20]?
Its MIC is 8 µg/mL (≈ 15.1 µM).

What about the MIC (Klebsiella pneumoniae [21]) of the same compound?
Its MIC is 16 µg/mL (≈ 30.3 µM).

And the MIC (Pseudomonas aeruginosa [22])?
Its MIC is 16 µg/mL (≈ 30.3 µM).

And the MIC (Staphylococcus aureus [23])?
Its MIC is 128 µg/mL (≈ 242 µM).

What about the MIC (Staphylococcus aureus [24]) of the same compound?
Its MIC is 0.06 µg/mL (≈ 0.114 µM).

What about the MIC (Escherichia coli [25]) of the same compound?
The MIC was 128 µg/mL (≈ 242 µM).

What about the MIC (Enterococcus faecium [26]) of the same compound?
The MIC was 4 µg/mL (≈ 7.57 µM).

What about the MIC (Staphylococcus aureus [27]) of the same compound?
The MIC was 0.015 µg/mL (≈ 0.0284 µM).

And the MIC (Escherichia coli [28])?
The MIC was 4 µg/mL (≈ 7.57 µM).

And the MIC (Escherichia coli [29])?
The MIC was 0.25 µg/mL (≈ 0.473 µM).

What about the MIC (Klebsiella pneumoniae [30]) of the same compound?
The MIC was 128 µg/mL (≈ 242 µM).

And the MIC (Pseudomonas aeruginosa [31])?
The MIC was 4 µg/mL (≈ 7.57 µM).

What about the MIC [32] of the same compound?
Its MIC is 8 µg/mL (≈ 15.1 µM).

What about the MIC (Escherichia coli [33]) of the same compound?
Its MIC is 128 µg/mL (≈ 242 µM).

What about the MIC (Klebsiella pneumoniae [34]) of the same compound?
Its MIC is 128 µg/mL (≈ 242 µM).

And the MIC (Pseudomonas aeruginosa [35])?
Its MIC is 16 µg/mL (≈ 30.3 µM).

What about the MIC (Klebsiella pneumoniae [36]) of the same compound?
Its MIC is 128 µg/mL (≈ 242 µM).

What about the MIC (Enterococcus faecium [37]) of the same compound?
The MIC was 8 µg/mL (≈ 15.1 µM).

Which results are given for `NCC1CN(c2nc3c(cc2F)c(=O)c(C(=O)O)cn3[C@@H]2C[C@@H]2F)C/C1=N\OCc1ccc2c(c1)OCO2` (stereo partly specified)?
MIC (Staphylococcus aureus [1]): 4 µg/mL (≈ 7.58 µM); MIC (Enterococcus faecium [2]): 1 µg/mL (≈ 1.9 µM); MIC90 [3]: < 0.25 µg/mL; MIC (Pseudomonas aeruginosa [4]): 8 µg/mL (≈ 15.2 µM); MIC (Enterococcus faecium [5]): 4 µg/mL (≈ 7.58 µM); MIC (Pseudomonas aeruginosa [6]): 8 µg/mL (≈ 15.2 µM); MIC (Klebsiella pneumoniae [7]): 128 µg/mL (≈ 243 µM); MIC (Klebsiella pneumoniae [8]): 128 µg/mL (≈ 243 µM); MIC (Staphylococcus aureus [9]): 8 µg/mL (≈ 15.2 µM); MIC (Enterococcus faecalis [10]): 16 µg/mL (≈ 30.3 µM); MIC (Enterococcus faecalis [11]): < 0.008 µg/mL; MIC [12]: 6 µg/mL (≈ 11.4 µM); MIC [13]: 4 µg/mL (≈ 7.58 µM); MIC (Pseudomonas aeruginosa [14]): 8 µg/mL (≈ 15.2 µM); MIC (Staphylococcus aureus [15]): < 0.008 µg/mL; MIC (Staphylococcus aureus [16]): 8 µg/mL (≈ 15.2 µM); MIC [17]: 32 µg/mL (≈ 60.7 µM); MIC (Klebsiella pneumoniae [18]): 8 µg/mL (≈ 15.2 µM); MIC (Escherichia coli [19]): 64 µg/mL (≈ 121 µM); MIC (Streptococcus pneumoniae): 0.03 µg/mL (≈ 0.0569 µM); MIC [20]: 8 µg/mL (≈ 15.2 µM); MIC (Klebsiella pneumoniae [21]): 4 µg/mL (≈ 7.58 µM); MIC (Pseudomonas aeruginosa [22]): 8 µg/mL (≈ 15.2 µM); MIC (Staphylococcus aureus [23]): 16 µg/mL (≈ 30.3 µM); MIC (Staphylococcus aureus [24]): < 0.008 µg/mL; MIC (Escherichia coli [25]): 32 µg/mL (≈ 60.7 µM); MIC (Enterococcus faecium [26]): 1 µg/mL (≈ 1.9 µM); MIC (Staphylococcus aureus [27]): < 0.008 µg/mL; MIC (Escherichia coli [28]): 8 µg/mL (≈ 15.2 µM); MIC (Escherichia coli [29]): < 0.008 µg/mL; MIC (Klebsiella pneumoniae [30]): 128 µg/mL (≈ 243 µM); MIC (Pseudomonas aeruginosa [31]): 8 µg/mL (≈ 15.2 µM); MIC [32]: 4 µg/mL (≈ 7.58 µM); MIC (Escherichia coli [33]): 32 µg/mL (≈ 60.7 µM); MIC (Klebsiella pneumoniae [34]): 128 µg/mL (≈ 243 µM); MIC (Pseudomonas aeruginosa [35]): 8 µg/mL (≈ 15.2 µM); MIC (Klebsiella pneumoniae [36]): 128 µg/mL (≈ 243 µM); MIC (Enterococcus faecium [37]): 8 µg/mL (≈ 15.2 µM)
